ChEMBL document CHEMBL1949567, “Novel synthesis and biological evaluation of enigmols as therapeutic agents for treating prostate cancer” (ACS Med Chem Lett, 2011)
Activity calls are given as the source filed them. No cut-off for these calls is given here.

Legend:
PC-3 [1] = experiment: Anticancer activity against androgen insensitive human PC3 cells xenografted nude mouse model assessed as decrease in tumor growth rate administered at 15 mg/kg, ip administered once in a week on day 22 to day 29 after implantation relative to control; assay type: functional, organism-based; set-up: dose 15 mg/kg
How it was run: (§1)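 Nude mice bearing PC-3 xenografts (n = 15). Daily oral gavage at 10 mg/kg from Day 22 to Day 34 after implantation. Docetaxel 15 mg/kg or vehicle given i.p. on Days 22 and 29, alone or combined with gavage. Tumor growth and body weight followed. Growth analysed by mixed model for repeated measurements, weights by ANOVA.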

LNCaP [2] = experiment: Cytotoxicity against human LNCAP cells after 24 hrs by WST-1 assay; assay type: functional, cell-based
How it was run: (§2)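 PC-3 (androgen-independent) and LNCaP (androgen-sensitive) prostate cancer cells treated for 24 h. Cytotoxicity read by WST-1 assay. IC50 calculated from the resulting data.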

PC-3 [3] = experiment: Cytotoxicity against human PC3 cells after 24 hrs by WST-1 assay; assay type: functional, cell-based; conditions: PC-3, 24 h; how it was run: as §2
PC-3 [4] = experiment: Anticancer activity against androgen insensitive human PC3 cells xenografted nude mouse model assessed as decrease in tumor growth rate administered at 10 mg/kg, po once daily administered from day 16 after implantation; assay type: functional, organism-based; set-up: dose 10 mg/kg
How it was run: (§3)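 Nude mice bearing established PC-3 tumors (n = 10) given 10 mg/kg daily by oral gavage from day 16 after implantation, with vehicle controls. Tumor growth and body weight measured over time. Growth rates compared by mixed model for repeated measurements, weights by ANOVA.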

Mus musculus [5] = experiment: Toxicity in androgen insensitive human PC3 cells xenografted nude mouse model assessed as body weight change administered at 10 mg/kg, po once daily administered from day 16 after implantation; assay type: organism-based, PC-3; set-up: dose 10 mg/kg, route oral; conditions: in vivo; how it was run: as §3
[6] = Tmax in CD-1/Swiss Webster mouse at 30 mg/kg, po by LC/MS/MS analysis; assay type: ADME, organism-based; set-up: dose 30 mg/kg, route oral; conditions: in vivo
How it was run: (§4)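 Outbred male Swiss Webster or CD-1 mice, n = 3 per time point, single oral dose of 10 or 30 mg/kg in 10% ethanol/90% olive oil given at 5 mL/kg. Blood drawn from submandibular vein or retro-orbital plexus at set time points. PK parameters calculated from mean plasma concentrations (nM).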

[7] = Tmax in CD-1/Swiss Webster mouse at 10 mg/kg, po by LC/MS/MS analysis; assay type: ADME, organism-based; set-up: dose 10 mg/kg, route oral; conditions: in vivo; how it was run: as §4
[8] = Cmax in CD-1/Swiss Webster mouse at 10 mg/kg, po by LC/MS/MS analysis; assay type: ADME, organism-based; set-up: dose 10 mg/kg, route oral; conditions: in vivo; how it was run: as §4
[9] = Cmax in CD-1/Swiss Webster mouse at 30 mg/kg, po by LC/MS/MS analysis; assay type: ADME, organism-based; set-up: dose 30 mg/kg, route oral; conditions: in vivo; how it was run: as §4
[10] = Half life in CD-1/Swiss Webster mouse at 10 mg/kg, po by LC/MS/MS analysis; assay type: ADME, organism-based; set-up: dose 10 mg/kg, route oral; conditions: in vivo; how it was run: as §4
[11] = Half life in CD-1/Swiss Webster mouse at 30 mg/kg, po by LC/MS/MS analysis; assay type: ADME, organism-based; set-up: dose 30 mg/kg, route oral; conditions: in vivo; how it was run: as §4
[12] = AUC (0 to t) in CD-1/Swiss Webster mouse at 10 mg/kg, po by LC/MS/MS analysis; assay type: ADME, organism-based; set-up: dose 10 mg/kg, route oral; conditions: plasma; how it was run: as §4
[13] = AUC (0 to t) in CD-1/Swiss Webster mouse at 30 mg/kg, po by LC/MS/MS analysis; assay type: ADME, organism-based; set-up: dose 30 mg/kg, route oral; conditions: plasma; how it was run: as §4
[14] = AUC (0 to infinity) in CD-1/Swiss Webster mouse at 10 mg/kg, po by LC/MS/MS analysis; assay type: ADME, organism-based; set-up: time infinity, dose 10 mg/kg, route oral; conditions: plasma; how it was run: as §4
[15] = AUC (0 to infinity) in CD-1/Swiss Webster mouse at 30 mg/kg, po by LC/MS/MS analysis; assay type: ADME, organism-based; set-up: time infinity, dose 30 mg/kg, route oral; conditions: plasma; how it was run: as §4
[16] = Apparent volume of distribution during terminal phase in CD-1/Swiss Webster mouse at 10 mg/kg, po by LC/MS/MS analysis; assay type: ADME, organism-based; set-up: dose 10 mg/kg, route oral; conditions: in vivo, read-out: Vz/F; how it was run: as §4
Mus musculus [17] = experiment: (§5) Apparent volume of distribution during terminal phase in CD-1/Swiss Webster mouse at 30 mg/kg, po by LC/MS/MS analysis; assay type: ADME, organism-based; set-up: dose 30 mg/kg, route oral; conditions: in vivo; how it was run: as §4
[18] = Apparent oral clearance in CD-1/Swiss Webster mouse at 10 mg/kg, po by LC/MS/MS analysis; assay type: ADME, organism-based; set-up: dose 10 mg/kg, route oral; conditions: in vivo; how it was run: as §4
[19] = Apparent oral clearance in CD-1/Swiss Webster mouse at 30 mg/kg, po by LC/MS/MS analysis; assay type: ADME, organism-based; set-up: dose 30 mg/kg, route oral; conditions: in vivo; how it was run: as §4
[20] = Drug uptake in rat prostate tissue at 100 mg/kg, po; assay type: ADME, organism-based, Prostate gland; set-up: dose 100 mg/kg, route oral; conditions: in vivo, read-out: Drug uptake
LNCaP [21] = experiment: Anticancer activity against androgen sensitive human LNCAP cells xenografted nude mouse model assessed as reduction in tumor growth rate administered at 10 mg/kg, po once daily after day 14 of implantation measured on day 36 relative to control; assay type: functional, organism-based; set-up: dose 10 mg/kg
How it was run: (§6)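 Nude mice bearing palpable subcutaneous LNCaP tumors (n = 10–12 per group). Castration or sham surgery on Day 13 after implantation. Daily oral gavage of 10 mg/kg or vehicle from Day 14. Tumor growth followed over time and body weights monitored. Controls sacrificed Day 36 for tumor burden; some groups continued longer. Growth analysed by mixed model for repeated measurements, weights by ANOVA.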

LNCaP [22] = experiment: Anticancer activity in androgen sensitive human LNCAP cells xenografted castrated mouse model assessed as reduction in tumor growth rate administered at 10 mg/kg, po once daily from day 14 after implantation measured on day 38 relative to control; assay type: functional, organism-based; set-up: dose 10 mg/kg; how it was run: as §6
PC-3 [23] = experiment: Anticancer activity against androgen insensitive human PC3 cells xenografted nude mouse model assessed as decrease in tumor growth rate administered at 10 mg/kg, po once daily administered from day 22 to day 34 after implantation relative to control; assay type: functional, organism-based; set-up: dose 10 mg/kg; how it was run: as §1
PC-3 [24] = experiment: Anticancer activity against androgen insensitive human PC3 cells xenografted nude mouse model assessed as decrease in tumor growth rate administered at 10 mg/kg, po once daily administered from day 22 to day 34 after implantation coadministered with docetaxel relative to control; assay type: functional, organism-based; set-up: dose 10 mg/kg; how it was run: as §1
Mus musculus [25] = experiment: Toxicity in androgen sensitive human LNCAP cells xenografted nude mouse model assessed as body weight change at 10 mg/kg, po once daily after day 14 of implantation; assay type: organism-based; set-up: dose 10 mg/kg, route oral; conditions: in vivo; how it was run: as §6
Mus musculus [26] = experiment: Toxicity in androgen sensitive human LNCAP cells xenografted castrated mouse model assessed as body weight change at 10 mg/kg, po once daily after day 14 of implantation; assay type: organism-based; set-up: dose 10 mg/kg, route oral; conditions: in vivo; how it was run: as §6
Mus musculus [27] = experiment: Toxicity in androgen insensitive human PC3 cells xenografted nude mouse model assessed as body weight change administered at 10 mg/kg, po once daily administered from day 22 to day 34 after implantation; assay type: organism-based, PC-3; set-up: dose 10 mg/kg, route oral; conditions: in vivo; how it was run: as §1
PC-3 [28] = experiment: Anticancer activity against androgen insensitive human PC3 cells xenografted nude mouse model assessed as decrease in tumor growth rate administered at 10 mg/kg, po once daily administered from day 16 after implantation
[29] = as §5; assay type: ADME, organism-based; set-up: dose 30 mg/kg, route oral; conditions: CD-1/Swiss Webster, in vivo, read-out: Vz/F; how it was run: as §4

| Tmax [6] | Tmax [7] | Cmax [8] | Cmax [9] | half-life [10] | half-life [11] | AUC(0-t) [12] | AUC(0-t) [13] | AUC(0-inf) [14] | AUC(0-inf) [15] | Vd/F [16] | CL/F [18] | CL/F [19] | Compound | IC50 (LNCaP [2]) | IC50 (PC-3 [3]) | Activity (PC-3 [4]) | Activity (Mus musculus [5]) | further results |
| --- | --- | --- | --- | --- | --- | --- | --- | --- | --- | --- | --- | --- | --- | --- | --- | --- | --- | --- |
| – | – | – | – | – | – | – | – | – | – | – | – | – | CC(=O)O[C@@]12CO[C@@H]1C[C@H](O)[C@@]1(C)C(=O)[C@H](O)C3=C(C)[C@@H](OC(=O)[C@H](O)[C@@H](NC(=O)OC(C)(C)C)c4ccccc4)C[C@@](O)([C@@H](OC(=O)c4ccccc4)[C@H]21)C3(C)C | – | – | – | – | Activity (PC-3 [1]): Active |
| – | – | – | – | – | – | – | – | – | – | – | – | – | CCCCCCCCCCCCC[C@@H](O)C[C@@H](O)[C@H](C)N | 50 µM | 49.3 µM | – | – | – |
| – | – | – | – | – | – | – | – | – | – | – | – | – | CCCCCCCCCCCCC[C@@H](O)C[C@H](O)[C@H](C)N | 9.7 µM | 10.2 µM | Active | 0.3% | – |
| – | – | – | – | – | – | – | – | – | – | – | – | – | CCCCCCCCCCCCC[C@H](O)C[C@@H](O)[C@H](C)N | 5 µM | 9.7 µM | Active | 0.3% | – |
| 2 h | 2 h | 0.137 µM | 0.705 µM | 11 h | 5 h | 1.88 µM·h | 5.96 µM·h | 2.54 µM·h | 6.96 µM·h | 211 L/kg | 13 L/h/kg | 14 L/h/kg | CCCCCCCCCCCCC[C@H](O)C[C@H](O)[C@H](C)N [ENIGMOL] | 9.7 µM | 10.3 µM | Active | – | Vz/F (Mus musculus [17]): 107 L/kg; concentration [20]: 10 µM; Activity (LNCaP [21]): Active; Activity (LNCaP [22]): Active; Activity (PC-3 [23]): Active; Activity (PC-3 [24]): Active; Activity (Mus musculus [25]): < 6%; Activity (Mus musculus [26]): < 6%; Activity (Mus musculus [27]): 0.3%; Activity (PC-3 [28]): Active |
| 2 h | 4 h | 0.232 µM | 1.11 µM | 15 h | 12 h | 3.86 µM·h | 13.6 µM·h | 5.99 µM·h | 17.9 µM·h | 117 L/kg | 5 L/h/kg | 5 L/h/kg | CCCCCCCCCCCCC[C@H](O)C[C@H](O)[C@H](C)NC | 25 µM | 10.5 µM | – | – | Vd/F [29]: 90 L/kg |
